Source: ChEMBL document CHEMBL1124458, “Electrophilic derivatives of purines as irreversible inhibitors of A1 adenosine receptors” (J Med Chem, 1989)

Experiments:
[1] = molecular target: T1, Adenosine receptor A1 (Rattus norvegicus) (UniProt P25099); assay: Inhibition of [125I]-APNEA binding to adenosine A1 receptor of rat brain at 50 nM
T1 sequence (whole entry): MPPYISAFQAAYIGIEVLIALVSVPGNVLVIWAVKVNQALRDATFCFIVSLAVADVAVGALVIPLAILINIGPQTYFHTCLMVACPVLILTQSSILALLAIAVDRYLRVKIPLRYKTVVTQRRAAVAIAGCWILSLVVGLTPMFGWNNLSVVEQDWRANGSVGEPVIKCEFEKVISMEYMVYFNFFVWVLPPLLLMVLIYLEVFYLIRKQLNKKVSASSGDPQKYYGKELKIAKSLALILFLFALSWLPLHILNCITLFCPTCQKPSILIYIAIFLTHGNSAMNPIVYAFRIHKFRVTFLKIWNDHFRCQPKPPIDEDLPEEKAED
In short: (§1)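 Adenosine deaminase-treated rat cerebral cortex membranes were exposed to the ligand for 45 min at 37 °C. They were washed three times, held in buffer with 10⁻⁴ M IBMX for 18 h at 25 °C, washed and re-treated with deaminase. Residual sites were measured by 125I-APNEA saturation (0.1–2.5 nM) against untreated membranes carried through the same procedure.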

[2] = molecular target: Adenosine A2 receptor (Rattus norvegicus, UniProt P29276+P30543); assay: Inhibition of [3H]N-ethyladenosine-5'-uronamide binding to Adenosine A2 receptor of rat striatal membrane
[3] = molecular target: T2, Adenosine receptors; A1 & A2 (Rattus norvegicus) (UniProt P29276+P25099+P30543); assay: Relative affinities for Adenosine A2 and Adenosine A1 receptors; assay type: protein assay
[4] = molecular target: T1, Adenosine receptor A1 (Rattus norvegicus); conditions: 50 nM
[5] = molecular target: T3, Adenosine receptor A1 (Rattus norvegicus, UniProt P25099); assay: Affinity for adenosine A1 receptor using [3H]-N6 -(phenylisopropyl)-adenosine (R)-[3H]-PIA in rat brain.; assay type: tissue-based
T3 sequence (P25099 whole entry): T1 sequence (whole entry)
In short: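 Rat cerebral cortex membranes were incubated with 1 nM (R)-[3H]PIA and a range of competitor concentrations. Each point was run in triplicate, in at least three separate experiments.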

[6] = molecular target: T1, Adenosine receptor A1 (Rattus norvegicus); assay: Percentage inhibition of [125I]APNEA binding to adenosine A1 receptor from rat brain after 45 min incubation at 500 nM; in short: as §1
[7] = molecular target: T1, Adenosine receptor A1 (Rattus norvegicus); conditions: 5 nM
[8] = molecular target: T1, Adenosine receptor A1 (Rattus norvegicus); conditions: 5 nM; remark: listed apart in the source
[9] = molecular target: T1, Adenosine receptor A1 (Rattus norvegicus); assay: Percentage inhibition of [125I]APNEA binding to Adenosine A1 receptor from rat brain after 45 min incubation at 10 nM
In short: (§2)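 Rat cerebral cortex membranes pretreated with adenosine deaminase (0.5 unit/mL, 20 min, 37 °C). Incubated with ligand at the stated concentration for 45 min at 37 °C, then washed three times in Tris/MgCl2/EDTA buffer pH 8.26 with 0.02% Chaps. Then 10⁻⁴ M IBMX for 18 h at 25 °C, washed twice and deaminase-treated again. Untreated membranes went through every step as controls.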

[10] = molecular target: T1, Adenosine receptor A1 (Rattus norvegicus); assay: Percentage inhibition of [125I]APNEA binding to adenosine A1 receptor from rat brain after 45 min incubation at 10 nM; in short: as §2
[11] = molecular target: T1, Adenosine receptor A1 (Rattus norvegicus); assay: Percentage inhibition of [125I]APNEA binding to adenosine A1 receptor from rat brain after 45 min incubation at 1 nM
In short: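 Rat cerebral cortex membranes, pretreated with adenosine deaminase (0.5 unit/mL, 20 min, 37 °C), incubated with ligand 45 min at 37 °C. Washed three times in Tris/MgCl2/EDTA buffer pH 8.26 with 0.02% Chaps, then 10⁻⁴ M IBMX 18 h at 25 °C to strip reversible ligand. Washed, deaminase-treated again, then 125I-APNEA saturation binding (0.1–2.5 nM; nonspecific 10⁻⁵ M R-PIA). Inhibition is relative to untreated membranes carried through the same steps.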

[12] = molecular target: T3, Adenosine receptor A1; assay: Affinity for adenosine A1 receptor using [3H]N6-(phenylisopropyl)adenosine (R)-[3H]-PIA as a radioligand in rat brain.; assay type: tissue-based
[13] = molecular target: T4, Adenosine receptor A1 (Bos taurus, UniProt P28190); assay: Affinity for Adenosine A1 receptor using [125I]APNEA in calf brain.
T4 sequence (P28190 whole entry): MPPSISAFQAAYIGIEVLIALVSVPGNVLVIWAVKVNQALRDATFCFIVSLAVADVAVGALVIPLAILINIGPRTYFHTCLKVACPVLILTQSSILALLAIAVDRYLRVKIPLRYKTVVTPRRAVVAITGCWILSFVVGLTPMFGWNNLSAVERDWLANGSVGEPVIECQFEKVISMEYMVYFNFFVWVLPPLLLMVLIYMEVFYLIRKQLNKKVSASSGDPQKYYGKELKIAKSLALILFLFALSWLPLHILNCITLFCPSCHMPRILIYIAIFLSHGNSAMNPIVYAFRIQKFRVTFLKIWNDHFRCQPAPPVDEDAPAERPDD
In short: (§3)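 Bovine cerebral cortex membranes were pretreated with adenosine deaminase (0.5 unit/mL, 20 min, 37 °C). Membranes (40 µg) were incubated with 125I-APNEA and competitor for 1 h at 37 °C. Separation was by dilution in cold Tris-HCl/MgCl2/EDTA buffer, pH 8.26, with 0.02% Chaps, then glass-filter filtration and gamma counting. Nonspecific binding was defined with 10⁻⁵ M (R)-PIA.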

[14] = molecular target: T1, Adenosine receptor A1 (Rattus norvegicus); assay: Percentage inhibition of [125I]-APNEA binding to Adenosine A1 receptor from rat brain after 45 min incubation at 50 nM; in short: as §2
[15] = molecular target: T4, Adenosine receptor A1; assay: Affinity for Adenosine A1 receptor using [N6-[(3-[125I]-iodo-4-aminophenyl)ethyl]adenosine in calf brain; assay type: tissue-based; in short: as §3
[16] = molecular target: T2, Adenosine receptors; A1 & A2 (Rattus norvegicus); assay: Selectivity ratio between Ki for adenosine A2 and A1 receptors; assay type: protein assay

| SMILES | inhibition [1] [%] | Ki [2] [nM] | Ki [12] [nM] | other results |
| --- | --- | --- | --- | --- |
| CCCn1c(=O)c2nc(-c3ccc(OCC(=O)NCCNC(=O)CCCCCCC(=O)ON4C(=O)CCC4=O)cc3)[nH]c2n(CCC)c1=O | 32 | 207 |  |  |
| CCCn1c(=O)c2nc(-c3ccc(OCC(=O)NCCNC(=O)Cc4ccc(N/C(S)=N/c5ccc(N=C=S)cc5)cc4)cc3)[nH]c2n(CCC)c1=O |  | 655 |  | Ratio [3]: 26.2; inhibition [4]: 20% |
| CCCn1c(=O)c2nc(-c3ccc(OCC(=O)NCCNC(=O)CBr)cc3)[nH]c2n(CCC)c1=O | 16 |  |  |  |
| N#Cc1ccc(N/C(S)=N/CCNC(=O)Cc2ccc(NC(=O)Cc3ccc(Nc4ncnc5c4ncn5C4O[C@H](CO)[C@@H](O)[C@H]4O)cc3)cc2)cc1 (stereo partly drawn) |  |  |  | Ki [5]: 2.66 nM |
| CCCn1c(=O)c2nc(-c3ccc(OCC(=O)NCCN=C(S)Nc4cccc(N=C=S)c4)cc3)[nH]c2n(CCC)c1=O |  | 343 |  | Ratio [3]: 144; inhibition [6]: 94%; inhibition [7]: 49%; inhibition [8]: 67% |
| O=C(Cc1ccc(NC(=O)Cc2ccc(Nc3ncnc4c3ncn4C3O[C@H](CO)[C@@H](O)[C@H]3O)cc2)cc1)NCC/N=C(\S)Nc1ccc(N=C=S)cc1 (stereo partly drawn) |  | 191 |  | inhibition [9]: > 80%; inhibition [10]: > 80%; inhibition [11]: 39% |
| CCCn1c(=O)c2nc(-c3ccc(OCC(=O)NCCN=C(S)Nc4ccc(OC)cc4)cc3)[nH]c2n(CCC)c1=O |  |  | 33.2 |  |
| O=C(Cc1ccc(NC(=O)Cc2ccc(Nc3ncnc4c3ncn4C3O[C@H](CO)[C@@H](O)[C@H]3O)cc2)cc1)NCCN=C=S (stereo partly drawn) |  |  | 4.5 | Ki [13]: 4.2 nM |
| CCCn1c(=O)c2[nH]c(-c3ccc(OCC(=O)NCCNC(=O)Cc4ccc(NC(=S)Nc5ccc(N=C=S)cc5)cc4)cc3)nc2n(CCC)c1=O |  |  | 25 |  |
| CCCn1c(=O)c2nc(-c3ccc(OCC(=O)NCCN=C(S)Nc4ccc(N=C=S)cc4)cc3)[nH]c2n(CCC)c1=O | 29 | 321 |  | Ratio [3]: 48.6; inhibition [6]: 73%; inhibition [14]: 63% |
| CCCn1c(=O)c2[nH]c(-c3ccc(OCC(=O)NCCNC(=S)Nc4ccc(C#N)cc4)cc3)nc2n(CCC)c1=O |  |  | 16.6 |  |
| CCCn1c(=O)c2nc(-c3ccc(OCC(=O)NCCNC(=O)CNC(=O)CCCN4C(=O)C=CC4=O)cc3)[nH]c2n(CCC)c1=O | 9 |  |  |  |
| CCCn1c(=O)c2nc(-c3ccc(OCC(=O)NCCN=C(S)Nc4ccc([N+](=O)[O-])cc4)cc3)[nH]c2n(CCC)c1=O |  |  | 15.9 |  |
| CCCn1c(=O)c2nc(-c3ccc(OCC(=O)NCCNC(=O)CCSSc4ccccn4)cc3)[nH]c2n(CCC)c1=O | 3 |  |  |  |
| O=C(Cc1ccc(NC(=O)Cc2ccc(Nc3ncnc4c3ncn4C3O[C@H](CO)[C@@H](O)[C@H]3O)cc2)cc1)NCCNC(=S)Nc1ccc(N=C=S)cc1 (stereo partly drawn) |  |  | 0.469 |  |
| CCCn1c(=O)c2[nH]c(-c3ccc(OCC(=O)NCCNC(=O)CCCCCCC(=O)ON4C(=O)CCC4=O)cc3)nc2n(CCC)c1=O |  |  |  | Ki [15]: 23 nM |
| CCCn1c(=O)c2nc(-c3ccc(OCC(=O)NCCN=C(S)Nc4ccc(S(=O)(=O)[O-])cc4)cc3)[nH]c2n(CCC)c1=O.[Na+] |  | 1450 | 367 | Ratio [16]: 3.95 |
| CCCn1c(=O)c2nc(-c3ccc(OCC(=O)NCCNC(=O)CCCCC(C)=O)cc3)[nH]c2n(CCC)c1=O |  |  |  | Ki [13]: 6.2 nM; inhibition [6]: 0% |
| O=C(Cc1ccc(Nc2ncnc3c2ncn3C2O[C@H](CO)[C@@H](O)[C@H]2O)cc1)ON1C(=O)CCC1=O (stereo partly drawn) | 21 |  | 8.37 |  |
